As a reminder, the GI50 is the concentration giving 50% growth inhibition. A lower GI50 goes with greater sensitivity of the cells.

Structures are written as SMILES.

The results in this text go back to ChEMBL document CHEMBL3352478, “Novel benzopsoralen analogues: synthesis, biological activity and molecular docking studies” (2014).

The test system of one test is MDA-MB-231. The test can be described thus: Antiproliferative activity against human MDA-MB-231 cells after 48 hrs by MTS assay. The test is classed as functional. To be noted: MDA-MB-231, 48 h. The essentials: (§1)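 Cells were grown in DMEM with 1% penicillin/streptomycin and FBS (10% for MDA-MB-231, 15% for TCC-SUP). At 1×10^4 cells/mL, cells were exposed for 48 h to five compound concentrations freshly diluted from DMSO stocks (final DMSO <1%). MTS reagent was then added for 2 h at 37 °C, 5% CO2, and absorbance read at 490 nm. Viability was taken as % of control and GI50 read from dose-response curves; 3 independent cultures, 4 wells per concentration.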

Test [1] in a line: Antiproliferative activity against human TCCSUP cells after 48 hrs by MTS assay. The note with it: TCC-SUP. The class given is functional. The essentials:
as §1

Regarding `Cc1c(Cl)c(=O)oc2cc3[nH]c4ccccc4c3cc12`, the GI50 in the test with MDA-MB-231 came out at 0.421 µM; in test [1] it was 0.149 µM.
For the molecule `Cc1cc(=O)oc2c1ccc1c3ccccc3sc12`, the GI50 in the test on MDA-MB-231 came out at 0.049 µM; in test [1], 0.253 µM.
In the same order, the values of `Cc1c(Cl)c(=O)oc2c1ccc1c3ccccc3sc12` are 0.46 µM and 0.311 µM.
With `CCOC(=O)/C=C/n1c2ccccc2c2cc(O)ccc21`, the GI50 came out at 0.198 µM in the test on MDA-MB-231 and 0.025 µM in test [1].
On the same counts, the results for `Cc1c(Cl)c(=O)oc2cc3c(cc12)oc1ccccc13` are 0.082 µM and 0.243 µM.
